One block for each molecule: values may come before it.
Assays:
Rattus norvegicus [1] = experiment: Anticonvulsant activity (ED50) was measured by maximal electroshock seizure test in rat by po administration; No effective response; assay type: functional, organism-based
How it was run: (§1)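 Maximal electroshock test in male albino Sprague–Dawley rats (100 g) after oral dosing, run at the previously determined time of peak effect. At least eight rats per group received various doses until at least two points lay between 0% and 100% protection. ED50 with 95% confidence interval was calculated. Single-dose entries report percent protection at that dose.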

[2] = Partition coefficient (logP); assay type: physicochemical; conditions: octanol/water
Rattus norvegicus [3] = experiment: Minimal motor impairment activity of the compound was measured by […] in rat by po administration; No effective response; assay type: functional, organism-based
How it was run: (§2)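 Minimal motor impairment in male Sprague–Dawley rats (100 g) after oral dosing was judged at the time of peak effect. The criterion was overt ataxia, abnormal gait and stance, and/or loss of placing response and muscle tone. Groups had at least eight rats across various doses, and the median impairing dose with its 95% confidence interval was calculated.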

Mus musculus [4] = experiment: Anticonvulsant activity (ED50) was measured by maximal electroshock seizure test in mice by ip administration; No effective response; assay type: functional, organism-based
How it was run: (§3)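 Male albino CF No. 1 mice (18–25 g) were dosed ip and tested by maximal electroshock at the previously determined time of peak effect. Groups of at least eight mice received various doses until at least two points fell between 0% and 100% protection. ED50 and its 95% confidence interval were calculated. Single-dose entries give protection percentage at the indicated dose.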

Mus musculus [5] = experiment: Minimal motor impairment activity of the compound was measured by Rotarod test in mice by ip administration; No effective response; assay type: functional, organism-based
How it was run: (§4)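 Rotorod neurotoxicity test in male albino CF No. 1 mice dosed ip, run at the time of peak effect. Impairment was defined as failure to keep equilibrium for 60 s in each of three trials on the rotating rod. With groups of at least eight mice across various doses, the median motor-impairing dose and its 95% confidence interval were calculated.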

Rattus norvegicus [6] = experiment: Minimal motor impairment activity by Rotarod test in rat following p.o. administration.; assay type: functional; conditions: po; how it was run: as §2
Rattus norvegicus [7] = experiment: Anticonvulsant activity was measured by maximal electroshock seizure test in rat by po administration; assay type: functional; how it was run: as §1
Mus musculus [8] = experiment: Anticonvulsant activity was measured by maximal electroshock seizure test in mice by ip administration; assay type: functional; how it was run: as §3
Mus musculus [9] = experiment: Minimal motor impairment activity by Rotarod test in mice following i.p. administration.; assay type: functional; conditions: ip; how it was run: as §4
Rattus norvegicus [10] = experiment: Anticonvulsant activity in corneal kindled rats was determined when 10 mg/kg was administered orally; assay type: functional; conditions: route oral
How it was run: (§5)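 Male Sprague–Dawley rats were kindled by daily corneal stimulation (8 mA, 60 Hz, 4 s) until they reached 10 consecutive stage 5 seizures (rearing and falling with clonus). The drug was then given orally, and seizure score was recorded as mean ± variation. Abolition of the generalized stage 4–5 seizure served as the endpoint.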

Rattus norvegicus [11] = experiment: Anticonvulsant activity in corneal kindled rats was determined when 80 mg/kg was administered orally; assay type: functional; conditions: route oral; how it was run: as §5
Rattus norvegicus [12] = experiment: Anticonvulsant activity in corneal kindled rats was determined when 20 mg/kg was administered orally; assay type: functional; conditions: route oral; how it was run: as §5
Rattus norvegicus [13] = experiment: Anticonvulsant activity in corneal kindled rats was determined when 40 mg/kg was administered orally; assay type: functional; conditions: route oral; how it was run: as §5
Mus musculus [14] = experiment: Anticonvulsant activity was measured by maximal electroshock seizure test in mice by ip administration at 100 mg/kg dose; assay type: functional; conditions: route intraperitoneal; how it was run: as §3
Rattus norvegicus [15] = experiment: Anticonvulsant activity was measured by maximal electroshock seizure test in rat by po administration at 50 mg/kg dose; assay type: functional; how it was run: as §1
Rattus norvegicus [16] = experiment: Anticonvulsant activity was measured by maximal electroshock seizure test in rat by po administration at 30 mg/kg; assay type: functional; how it was run: as §1
Mus musculus [17] = experiment: Anticonvulsant activity was measured by maximal electroshock seizure test in mice by ip administration at 30 mg/kg; assay type: functional; conditions: route intraperitoneal; how it was run: as §3
Rattus norvegicus [18] = experiment: Anticonvulsant activity was measured by maximal electroshock seizure test in rat by po administration at 50 mg/kg; assay type: functional; how it was run: as §1
Mus musculus [19] = experiment: Anticonvulsant activity was measured by maximal electroshock seizure test in mice by ip administration at 100 mg/kg; assay type: functional; conditions: route intraperitoneal; how it was run: as §3
Rattus norvegicus [20] = experiment: Anticonvulsant activity was measured by maximal electroshock seizure test in rat by po administration; No effective response; assay type: functional, organism-based; how it was run: as §1
Mus musculus [21] = experiment: Anticonvulsant activity was measured by maximal electroshock seizure test in mice by ip administration; No effective response; assay type: functional, organism-based; how it was run: as §3
Rattus norvegicus [22] = experiment: Anticonvulsant activity in corneal kindled rats was determined when 50 mg/kg was administered orally; assay type: functional; conditions: route oral
How it was run: (§6)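 Corneally kindled male Sprague–Dawley rats (100 g), stimulated daily via corneal electrodes (8 mA, 60 Hz, 4 s) until 10 consecutive stage 5 seizures. Drug was dosed orally at 0.04 mL/10 g body weight. Seizure severity was scored after dosing, with abolition of the generalized stage 4/5 seizure (clonus, rearing and falling) as the endpoint.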

Rattus norvegicus [23] = experiment: Anticonvulsant activity in corneal kindled rats was determined when 25 mg/kg was administered orally; assay type: functional; conditions: route oral; how it was run: as §6
Rattus norvegicus [24] = experiment: Anticonvulsant activity in corneal kindled rats was determined when 75 mg/kg was administered orally; assay type: functional; conditions: route oral; how it was run: as §6
Rattus norvegicus [25] = experiment: Anticonvulsant activity in corneal kindled rats was determined when 100 mg/kg was administered orally; assay type: functional; conditions: route oral; how it was run: as §6
Rattus norvegicus [26] = experiment: Anticonvulsant activity in corneal kindled rats was determined when 50 mg/kg was administered intraperitoneally; assay type: functional; conditions: route intraperitoneal
How it was run: (§7)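 Male Sprague–Dawley rats (100 g) kindled by daily corneal stimulation at 8 mA/60 Hz for 4 s until 10 consecutive stage 5 seizures (rearing and falling with clonus). Drug was given ip in 0.5% methyl cellulose in water at 0.04 mL/10 g body weight. Read-out was seizure score; abolition of the generalized (stage 4–5) seizure was the endpoint.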

Rattus norvegicus [27] = experiment: Anticonvulsant activity in corneal kindled rats was determined when 75 mg/kg was administered intraperitoneally; assay type: functional; conditions: route intraperitoneal; how it was run: as §7
Rattus norvegicus [28] = experiment: Anticonvulsant activity in corneal kindled rats was determined when 10 mg/kg was administered intraperitoneally; assay type: functional; conditions: route intraperitoneal; how it was run: as §7
Rattus norvegicus [29] = experiment: Anticonvulsant activity in corneal kindled rats was determined when 25 mg/kg was administered intraperitoneally; assay type: functional; conditions: route intraperitoneal; how it was run: as §7
Rattus norvegicus [30] = experiment: Anticonvulsant activity in corneal kindled rats was determined when 150 mg/kg was administered intraperitoneally; assay type: functional; conditions: route intraperitoneal; how it was run: as §7
Rattus norvegicus [31] = experiment: Anticonvulsant activity in corneal kindled rats was determined when 100 mg/kg was administered intraperitoneally; assay type: functional; conditions: route intraperitoneal; how it was run: as §7

logP [2]: 4.2
Structure (SMILES): CCS(=O)(=O)n1cc(-c2ccc(Cl)cc2)c(N2CCOCC2)c1C(=O)OC
ED50 (Rattus norvegicus [1]): No effective response | ED50 (Rattus norvegicus [3]): No effective response | ED50 (Mus musculus [4]): No effective response | ED50 (Mus musculus [5]): No effective response

logP [2]: 3.5
Structure (SMILES): COC(=O)c1c(N2CCOCC2)c(-c2ccc(Cl)cc2)cn1C(C)=O
ED50 (Rattus norvegicus [6]): > 250 mg/kg | ED50 (Rattus norvegicus [7]): 13.6 mg/kg | ED50 (Mus musculus [8]): 33.1 mg/kg | ED50 (Mus musculus [9]): 35.4 mg/kg

logP [2]: 3.5
Structure (SMILES): N#Cc1[nH]cc(-c2ccc(Cl)cc2)c1N1CCOCC1
ED50 (Rattus norvegicus [6]): > 50 mg/kg | Protection (Mus musculus [14]): 30% | ED50 (Mus musculus [9]): > 300 mg/kg | Protection (Rattus norvegicus [15]): 100%

logP [2]: 3.1
Structure (SMILES): CN(C)C(=O)c1[nH]cc(-c2ccc(Cl)cc2)c1N1CCOCC1

logP [2]: 3.3
Structure (SMILES): COCCNC(=O)c1[nH]cc(-c2ccc(Cl)cc2)c1N1CCOCC1

logP [2]: 2.4
Structure (SMILES): NC(=O)c1[nH]cc(-c2ccc(Cl)cc2)c1N1CCOCC1
ED50 (Rattus norvegicus [6]): > 50 mg/kg | ED50 (Mus musculus [8]): 65 mg/kg | ED50 (Mus musculus [9]): > 500 mg/kg

logP [2]: 3.3
Structure (SMILES): COC(=O)c1[nH]cc(-c2ccc(Cl)cc2)c1N(C)CCN(C)C
ED50 (Rattus norvegicus [6]): > 50 mg/kg | Protection (Mus musculus [17]): 100% | ED50 (Mus musculus [9]): < 30 mg/kg | Protection (Rattus norvegicus [18]): 100%

logP [2]: 3.1
Structure (SMILES): O=C(c1[nH]cc(-c2ccc(Cl)cc2)c1N1CCOCC1)N1CCOCC1

Second part, the molecule before the results:

Structure (SMILES): NC(=O)N1c2ccccc2C=Cc2ccccc21 [CARBAMAZEPINE]
Seizure score (Rattus norvegicus [10]): 4.8 | Seizure score (Rattus norvegicus [11]): 2 | ED50 (Rattus norvegicus [6]): 361 mg/kg | ED50 (Rattus norvegicus [7]): 11.9 mg/kg | Seizure score (Rattus norvegicus [12]): 4.5 | ED50 (Mus musculus [8]): 9.9 mg/kg | Seizure score (Rattus norvegicus [13]): 3.8 | ED50 (Mus musculus [9]): 47.8 mg/kg

Structure (SMILES): CCOC(=O)c1[nH]cc(-c2ccc(Cl)cc2)c1N1CCN(C)CC1
Protection (Rattus norvegicus [16]): 100% | ED50 (Rattus norvegicus [6]): < 25 mg/kg | Protection (Mus musculus [17]): 100% | ED50 (Mus musculus [9]): < 25 mg/kg

Structure (SMILES): COC(=O)c1[nH]cc(-c2ccccc2C)c1N1CCOCC1
ED50 (Rattus norvegicus [6]): > 50 mg/kg | logP [2]: 2.8 | ED50 (Mus musculus [9]): > 100 mg/kg | Protection (Rattus norvegicus [18]): 50% | Protection (Mus musculus [19]): 60%

Structure (SMILES): COC(=O)CCc1c(N2CCOCC2)c(-c2ccc(Cl)cc2)cn1C
ED50 (Rattus norvegicus [20]): No effective response | ED50 (Mus musculus [21]): No effective response | ED50 (Rattus norvegicus [3]): No effective response | ED50 (Mus musculus [5]): No effective response

Structure (SMILES): COC(=O)c1[nH]cc(-c2ccc(Br)cc2)c1N1CCOCC1
Seizure score (Rattus norvegicus [22]): 3.7 | ED50 (Rattus norvegicus [6]): > 500 mg/kg | ED50 (Rattus norvegicus [7]): 2.5 mg/kg | logP [2]: 3.8 | Seizure score (Rattus norvegicus [23]): 4.3 | Seizure score (Rattus norvegicus [24]): 1.7 | ED50 (Mus musculus [8]): 27.8 mg/kg | ED50 (Mus musculus [9]): 166 mg/kg | Seizure score (Rattus norvegicus [25]): 1.9

Structure (SMILES): CCN1C(=O)c2c(N3CCOCC3)c(-c3ccc(Cl)cc3)cn2C1=O
ED50 (Rattus norvegicus [20]): No effective response | ED50 (Mus musculus [21]): No effective response | ED50 (Rattus norvegicus [3]): No effective response | ED50 (Mus musculus [5]): No effective response

Structure (SMILES): Clc1ccc(-c2c[nH]cc2N2CCOCC2)cc1
ED50 (Rattus norvegicus [6]): > 200 mg/kg | ED50 (Rattus norvegicus [7]): 17.7 mg/kg | logP [2]: 3.2 | ED50 (Mus musculus [8]): 62.1 mg/kg | ED50 (Mus musculus [9]): 115 mg/kg

Structure (SMILES): O=C1NC(=O)C(c2ccccc2)(c2ccccc2)N1 [PHENYTOIN]
Seizure score (Rattus norvegicus [26]): 4.4 | Seizure score (Rattus norvegicus [27]): 3.7 | ED50 (Rattus norvegicus [6]): > 500 mg/kg | Seizure score (Rattus norvegicus [28]): 5 | Seizure score (Rattus norvegicus [29]): 4.7 | ED50 (Mus musculus [8]): 6.5 mg/kg | ED50 (Mus musculus [9]): 42.8 mg/kg | Seizure score (Rattus norvegicus [30]): 3 | Seizure score (Rattus norvegicus [31]): 3

— ChEMBL document CHEMBL1131206, “Synthesis, anticonvulsant activity, and structure-activity relationships of sodium channel blocking 3-aminopyrroles” (J Med Chem, 1998)
